Experimental findings from ChEMBL document CHEMBL3817796, “Discovery of Novel 15-Lipoxygenase Activators To Shift the Human Arachidonic Acid Metabolic Network toward Inflammation Resolution” (J Med Chem, 2016) are described below.

The target of assay [1] is T1, Prostaglandin E synthase (Homo sapiens) (UniProt O14684).
T1 sequence (whole entry): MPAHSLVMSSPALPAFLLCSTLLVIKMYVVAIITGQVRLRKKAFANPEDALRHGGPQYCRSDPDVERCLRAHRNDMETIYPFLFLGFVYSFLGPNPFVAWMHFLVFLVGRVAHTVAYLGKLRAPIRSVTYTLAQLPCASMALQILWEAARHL
Description: Inhibition of mPGES-1 (unknown origin) assessed as reduction in conversion of PGH2 to PGE2 at 100 uM by EIA method. In outline: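 mPGES-1 activity taken as conversion of PGH2 to PGE2, with PGE2 measured by EIA. Compound handled as in the 15-LOX assay.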

Assay [2] addresses T2, Cytosolic phospholipase A2 (Homo sapiens) (UniProt P47712).
T2 sequence (whole entry): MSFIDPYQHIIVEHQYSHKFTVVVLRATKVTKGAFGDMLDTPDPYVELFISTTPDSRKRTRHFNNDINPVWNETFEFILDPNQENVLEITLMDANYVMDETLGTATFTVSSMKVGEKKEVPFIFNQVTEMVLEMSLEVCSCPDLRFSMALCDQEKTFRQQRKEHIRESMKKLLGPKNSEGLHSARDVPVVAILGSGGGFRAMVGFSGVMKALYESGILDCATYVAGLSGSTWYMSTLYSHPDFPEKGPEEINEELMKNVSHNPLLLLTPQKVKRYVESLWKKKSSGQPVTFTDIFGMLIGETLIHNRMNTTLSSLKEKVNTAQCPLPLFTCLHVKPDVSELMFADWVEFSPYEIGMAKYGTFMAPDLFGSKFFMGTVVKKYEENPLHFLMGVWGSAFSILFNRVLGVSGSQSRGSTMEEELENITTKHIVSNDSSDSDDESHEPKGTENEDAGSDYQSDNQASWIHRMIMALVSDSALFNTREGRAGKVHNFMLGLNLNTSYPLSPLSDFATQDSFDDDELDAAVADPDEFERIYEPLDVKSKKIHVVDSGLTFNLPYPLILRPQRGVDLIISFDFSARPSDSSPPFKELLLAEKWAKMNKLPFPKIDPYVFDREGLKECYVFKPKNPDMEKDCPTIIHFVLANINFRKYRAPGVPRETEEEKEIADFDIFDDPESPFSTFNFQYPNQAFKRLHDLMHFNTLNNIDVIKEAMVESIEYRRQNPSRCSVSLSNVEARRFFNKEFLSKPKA
Description: Inhibition of human cPLA2 assessed as reduction in hydrolysis of 7-hydroxycoumarinyl-gamma-linolenate or 2-oxo-2H-chromen-[…] (6Z,9Z,12Z)-octadeca-6,9,12-trienoate at 100 uM by fluorometry. The method in brief: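 Purified human cPLA2 (1 μg/mL final) started the reaction with 7-hydroxycoumarinyl-γ-linolenate substrate. Fluorescence (ex 355/em 460 nm) recorded over 84 min. Compound handled as in the 15-LOX assay.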

Assay [3] concerns the target T3, Polyunsaturated fatty acid lipoxygenase ALOX15 (Homo sapiens) (UniProt P16050).
T3 sequence (whole entry): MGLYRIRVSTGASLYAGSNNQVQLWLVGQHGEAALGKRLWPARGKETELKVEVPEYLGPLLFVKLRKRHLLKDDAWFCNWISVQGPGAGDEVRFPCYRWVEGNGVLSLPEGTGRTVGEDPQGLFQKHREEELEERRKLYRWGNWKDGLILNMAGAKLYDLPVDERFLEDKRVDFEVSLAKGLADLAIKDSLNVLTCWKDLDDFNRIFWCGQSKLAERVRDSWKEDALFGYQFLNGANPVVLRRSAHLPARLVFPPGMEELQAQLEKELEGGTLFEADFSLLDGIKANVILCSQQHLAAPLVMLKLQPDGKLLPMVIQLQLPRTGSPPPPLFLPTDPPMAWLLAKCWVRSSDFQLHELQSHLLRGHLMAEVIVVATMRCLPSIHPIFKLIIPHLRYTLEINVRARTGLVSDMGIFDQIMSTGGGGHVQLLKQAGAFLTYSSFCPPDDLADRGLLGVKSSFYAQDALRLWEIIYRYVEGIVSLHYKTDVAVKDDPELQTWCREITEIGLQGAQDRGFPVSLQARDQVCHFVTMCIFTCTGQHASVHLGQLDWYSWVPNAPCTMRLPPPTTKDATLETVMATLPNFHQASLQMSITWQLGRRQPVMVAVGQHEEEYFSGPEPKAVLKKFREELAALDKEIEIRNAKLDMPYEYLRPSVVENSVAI
Description: Activation of 15-LOX in human whole blood assessed as increase in 13-HODE production at 100 uM pre-incubated for 20 mins before stimulation with LPS and A23187 for 120 mins in presence of 2 uM […] inhibitor Zileuton by LC-MS/MS method. The assay is classed as tissue-based. In outline:
(§1)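 Human blood preincubated 20 min at 37 °C with DMSO vehicle or compound in DMSO. LPS added at 100 μg/mL for 24 h at 37 °C, then A23187 at 20 μg/mL final. Samples frozen in liquid nitrogen at time points, lysed by freeze–thaw, with PGB2 internal standard. Analysed by C18 LC-MRM MS, negative ion. Change = control-normalized concentration minus 1, ×100%; 120 min value from AUC.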

The target of assay [4] is T4, Prostaglandin G/H synthase 2 (Homo sapiens) (UniProt P35354).
T4 sequence (whole entry): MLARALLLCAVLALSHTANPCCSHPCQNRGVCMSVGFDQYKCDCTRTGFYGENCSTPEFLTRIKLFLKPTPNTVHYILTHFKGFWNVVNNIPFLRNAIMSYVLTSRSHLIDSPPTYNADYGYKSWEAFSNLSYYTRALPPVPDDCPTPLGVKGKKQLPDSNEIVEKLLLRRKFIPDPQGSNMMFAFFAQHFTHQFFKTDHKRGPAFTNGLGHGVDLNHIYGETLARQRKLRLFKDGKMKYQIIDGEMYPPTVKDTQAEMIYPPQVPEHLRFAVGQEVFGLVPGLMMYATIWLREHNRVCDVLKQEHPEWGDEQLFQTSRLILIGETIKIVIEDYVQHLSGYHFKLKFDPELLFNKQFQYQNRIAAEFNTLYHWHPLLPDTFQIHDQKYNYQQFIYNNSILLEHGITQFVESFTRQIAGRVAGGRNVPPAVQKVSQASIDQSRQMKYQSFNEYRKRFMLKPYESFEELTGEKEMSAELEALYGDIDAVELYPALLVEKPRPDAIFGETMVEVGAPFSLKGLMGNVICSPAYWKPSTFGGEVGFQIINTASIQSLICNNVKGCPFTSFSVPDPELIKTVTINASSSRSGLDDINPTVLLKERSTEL
The experiment in a line: Inhibition of COX2 (unknown origin) assessed as reduction in PGG2 to PGH2 conversion by measuring N,N,N',N'-tetramethyl-p-phenylenediamine oxidation at 100 uM by spectrophotometry.

For assay [5], the target named is T3, Polyunsaturated fatty acid lipoxygenase ALOX15 (Homo sapiens). The experiment in a line: Activation of 15-LOX in human whole blood assessed as increase in 13-HODE production at 100 uM pre-incubated for 20 mins before stimulation with LPS and A23187 for 120 mins by LC-MS/MS method. The assay is classed as tissue-based. In outline: as §1

Calls of active or inactive are those of the source. No cut-off for these calls is given here. Bounds are passed on as bounds.

Turning to `CN1CCN(CC(=O)N2N=C3/C(=C/c4ccccc4)CCCC3C2c2ccccc2)CC1` (stereo not given), the inhibition in assay [1] is 63%; in assay [2], 20%; in assay [4], less than 5%. For the same molecule, in assay [3], the outcome was Active. In assay [5], the Activity stood at 95%.

In general, inhibition refers to the change of the read-out against control, counted positive when it falls.
